Results on 26 molecules are retold here after ChEMBL document CHEMBL1148254, “Lead discovery of quinoxalinediones as an inhibitor of dipeptidyl peptidase-IV (DPP-IV) by high-throughput screening” (Bioorg Med Chem Lett, 2004).

Dipeptidyl peptidase 4 (Rattus norvegicus), sequence (P14740 whole entry, looked up): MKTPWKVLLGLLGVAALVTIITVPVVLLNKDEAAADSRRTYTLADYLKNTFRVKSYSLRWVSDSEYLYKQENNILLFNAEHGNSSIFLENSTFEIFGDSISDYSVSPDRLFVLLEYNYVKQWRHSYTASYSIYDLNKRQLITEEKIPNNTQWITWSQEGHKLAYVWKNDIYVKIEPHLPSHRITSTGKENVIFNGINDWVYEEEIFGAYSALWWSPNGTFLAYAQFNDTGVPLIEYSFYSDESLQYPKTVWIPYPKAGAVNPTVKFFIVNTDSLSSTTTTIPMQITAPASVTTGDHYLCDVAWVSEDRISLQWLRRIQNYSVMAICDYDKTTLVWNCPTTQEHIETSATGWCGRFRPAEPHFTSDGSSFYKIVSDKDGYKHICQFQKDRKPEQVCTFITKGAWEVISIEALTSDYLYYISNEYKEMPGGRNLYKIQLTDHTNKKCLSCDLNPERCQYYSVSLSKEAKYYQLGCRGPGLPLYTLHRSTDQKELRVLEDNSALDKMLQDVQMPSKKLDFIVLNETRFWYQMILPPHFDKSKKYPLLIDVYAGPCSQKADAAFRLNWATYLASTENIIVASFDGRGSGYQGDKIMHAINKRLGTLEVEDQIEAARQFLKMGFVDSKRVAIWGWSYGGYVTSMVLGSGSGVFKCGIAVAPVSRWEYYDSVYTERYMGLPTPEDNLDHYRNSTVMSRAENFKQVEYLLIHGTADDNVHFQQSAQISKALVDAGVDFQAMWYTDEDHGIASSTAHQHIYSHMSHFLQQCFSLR

The target of this experiment is Dipeptidyl peptidase 4 (Rattus norvegicus) (UniProt P14740). The experiment can be described thus: Inhibitory activity against Dipeptidylpeptidase IV in rat. Also on record: concentration or dose not given beside the values. To be noted: concentration not given here. In a few lines:
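Rat plasma was the enzyme source, incubated with Ala-Pro-AFC substrate (40) at room temperature, pH 7.8, for 1 h with or without test compound (20). Compounds were dissolved in DMSO, giving 5% DMSO in the assay mixture. Released AFC was read by fluorescence at 360 nm excitation and 485 nm emission, and a reference inhibitor was included.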
Turning to `O=C(NC(=O)c1ccccc1)Nn1c(=O)c(=O)[nH]c2cc(Cl)ccc21`, the inhibition (as a rule, the percentage by which the read-out fell short of the control) was 14.8%.

Take `Cc1ccc(NC(=O)Nn2c(=O)c(=O)[nH]c3cc([N+](=O)[O-])ccc32)cc1`: the inhibition was 1%. Molecule `O=C(NC(=O)c1ccccc1)Nn1c(=O)c(=O)[nH]c2ccccc21` gave an inhibition of 13%.

Regarding `Cc1ccccc1S(=O)(=O)NC(=O)Nn1c(=O)c(=O)[nH]c2cc(Cl)c(Cl)cc21`, the inhibition worked out at 10.4%. As for `O=C(NC(=S)Nn1c(=O)c(=O)[nH]c2cc(Cl)c(Cl)cc21)c1ccccc1`, the figure is 20.5%; as for `O=C(Nc1cccc(Cl)c1)Nn1c(=O)c(=O)[nH]c2cc([N+](=O)[O-])ccc21`, 6.6%; as for `Cc1ccc(S(=O)(=O)NC(=O)Nn2c(=O)c(=O)[nH]c3ccccc32)cc1`, 12.3%. `Cc1ccccc1S(=O)(=O)NC(=O)Nn1c(=O)c(=O)[nH]c2cc([N+](=O)[O-])ccc21` returned an inhibition of 79.1%.

In the case of `O=C(Nn1c(=O)c(=O)[nH]c2cc([N+](=O)[O-])ccc21)NS(=O)(=O)c1ccc(Cl)cc1`, the inhibition was determined as 66.8%. Molecule `Cc1ccccc1S(=O)(=O)NC(=O)Nn1c(=O)c(=O)[nH]c2cc(Cl)ccc21` gave an inhibition of 26.4%.

Turning to `O=c1[nH]c2cc(Cl)c(Cl)cc2n(NC(=S)Nc2ccccc2)c1=O`, the inhibition is 50%. Consider `CC/N=C(\S)Nn1c(=O)c(=O)[nH]c2ccccc21`, for which the inhibition is 40.1%. As for `O=C(Nn1c(=O)c(=O)[nH]c2cc([N+](=O)[O-])ccc21)NS(=O)(=O)c1ccccc1`, the figure is 57.2%; as for `O=c1[nH]c2ccccc2n(NC(=S)Nc2cccc(Cl)c2)c1=O`, 32.1%. Molecule `Cc1ccc(S(=O)(=O)NC(=O)Nn2c(=O)c(=O)[nH]c3cc([N+](=O)[O-])ccc32)cc1` displayed an inhibition of 48%. `Cc1ccc(S(=O)(=O)NC(=O)Nn2c(=O)c(=O)[nH]c3cc(Cl)c(Cl)cc32)cc1` yielded an inhibition of 21%. Turning to `O=c1[nH]c2ccccc2n(NC(=S)NCc2ccccc2)c1=O`, the inhibition is 41.5%. As for `O=C(Nc1ccc(F)cc1F)Nn1c(=O)c(=O)[nH]c2cc([N+](=O)[O-])ccc21`, the figure is 5.1%; as for `O=C(NC(=O)c1ccccc1)Nn1c(=O)c(=O)[nH]c2cc([N+](=O)[O-])ccc21`, 72.2%. The molecule `O=C(Nn1c(=O)c(=O)[nH]c2cc(Cl)c(Cl)cc21)NS(=O)(=O)c1ccccc1` gave an inhibition of 23.7%. Regarding `O=c1[nH]c2ccccc2n(NC(=S)Nc2ccccc2)c1=O`, the inhibition came to 26.5%. Molecule `O=C(Nc1ccccc1)Nn1c(=O)c(=O)[nH]c2cc([N+](=O)[O-])ccc21` showed an inhibition of 3.6%.

`O=C(Nn1c(=O)c(=O)[nH]c2cc(Cl)ccc21)NS(=O)(=O)c1ccccc1` had an inhibition of 17.3%. `Cc1ccc(S(=O)(=O)NC(=O)Nn2c(=O)c(=O)[nH]c3cc(Cl)ccc32)cc1`: the inhibition stood at 20.5%. With `Cc1ccccc1S(=O)(=O)NC(=O)Nn1c(=O)c(=O)[nH]c2ccccc21`, the inhibition is 12.3%. In turn, `O=C(Nn1c(=O)c(=O)[nH]c2ccccc21)NS(=O)(=O)c1ccccc1` came in with an inhibition of 14.1%.
